Screens (PubChem BioAssay)
HGIII-sPLA2 inh = Inhibits HGIII-sPLA2 liposome hydrolysis, primary screen; QFRET BODIPY PC-A2 liposome hydrolysis, fluorescence; inhibition, % at 12.2 µM; 370,000 tested, 0.56% active;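 active means inhibition above mean plus 3 SD of compounds lying within the high and low control bounds, cut at about 19% in these data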;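 further: 0% = median of test compound wells and 100% = no enzyme DMSO wells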
CendR NRP1 mod = alters CendR peptide binding to human NRP-1. O14786. FAM-RPARPAR peptide binding to NRP-1, fluorescence polarization. inhibition, % at 25 µM. 360,000 tested, 0.85% active. AID 602438;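 active means inhibition or corrected inhibition above about 18%, plus a signal ratio from 0.5 to 1.5, limit read from the data, passing the limit was not always enough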
Lipid droplet = hepatic lipid droplet formation modulation. inhibition, % at 6.5 µM. 240,000 tested, 0.4% active. AID 1656. AML12 mouse hepatocytes, oleate lipid droplets, BODIPY imaging;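 active means lipid droplet intensity inhibited by at least 50%, with more than 500 cells counted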
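Assay system: AML12 mouse liver cells | Compound dosing: One dose, 6.5 µM compound | Read-out basis: Droplet intensity reduction, % inhibition | Measured by: Fluorescence imaging, 20x objective, two fields per well | Schedule: Overnight treatment with compound plus oleate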
Arr AP2 block = inhibitors of human beta-arrestin and AP2 interaction | AID 504490 | FITC-arrestin peptide / GST-AP2 beads, flow cytometry; AP2 beta2 appendage carries R879A mutation | 340,000 tested, 0.31% active | inhibition, % at 10 µM;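 active means inhibition above a set limit, near 3 SD of compounds lacking own fluorescence, cut at about 54% in these data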;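 further: plate controls were DMSO wells for no effect and 5 µM unlabelled arrestin peptide for full effect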
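test system = AP2 appendage R879A on GSH beads | buffer or medium = PBS plus Tween 20 (0.05%) and BSA (0.1%) | incubation = 12 min plus 1 h, RT | detection = bead flow cytometry, FITC channel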
PfM18AAP inh = PfM18AAP enzyme inhibition. recombinant PfM18AAP, H-Glu-NHMec fluorogenic cleavage. inhibition, % at 7.35 µM. 290,000 tested, 1.2% active;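 active means inhibition above the campaign mean inhibition over all tested compounds plus 3 SD, cut at about 28% in these data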;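 further: 0% = plate median of test compound wells and 100% = 2 mM ZnCl2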
m5-HT2A agonist = activates the mouse 5-HT2A serotonin receptor; P35363; CHO-K1 mHTR2A beta-arrestin complementation, luminescence; percent of 30 µM serotonin response; activation, % at 7.6 µM; 360,000 tested, 0.66% active; AID 624169;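 active means activation above a run cutoff, the mean activation of all tested compounds plus 3 SD, cut at about 14% in these data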;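 further: 0% = plate median of compound wells and 100% = 30 µM serotonin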
Target sequence (P35363 whole entry, looked up): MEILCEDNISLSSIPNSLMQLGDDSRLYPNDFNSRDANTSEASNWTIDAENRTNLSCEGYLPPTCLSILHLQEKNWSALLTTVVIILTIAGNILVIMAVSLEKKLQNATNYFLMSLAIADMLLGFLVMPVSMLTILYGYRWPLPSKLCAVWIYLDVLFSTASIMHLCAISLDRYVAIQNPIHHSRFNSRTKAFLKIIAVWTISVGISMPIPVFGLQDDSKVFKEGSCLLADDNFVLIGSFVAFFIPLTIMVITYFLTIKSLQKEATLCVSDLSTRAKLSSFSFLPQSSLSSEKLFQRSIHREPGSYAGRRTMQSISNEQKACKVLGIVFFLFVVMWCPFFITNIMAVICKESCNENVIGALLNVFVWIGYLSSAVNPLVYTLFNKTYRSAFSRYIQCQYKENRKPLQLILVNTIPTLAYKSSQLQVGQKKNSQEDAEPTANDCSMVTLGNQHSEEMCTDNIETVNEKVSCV
Hep lipid conf = hepatic lipid droplet formation inhibition, confirmed | shares compounds with Lipid droplet | AML12 mouse hepatocytes, BODIPY lipid droplet imaging; droplets induced with 100 µM oleic acid | inhibition, % at 5.2 µM | 870 tested, 65% active | AID 463183;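 active means inhibition of lipid droplet metric at least 50%, with more than 300 cells in each of four replicates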;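 further: plate controls were DMSO with oleic acid for no effect and 5 µM Triacsin-C for full effect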
AML12 tox img = toxic to AML12 mouse hepatocytes in counter-screen; shares compounds with Lipid droplet; DAPI nuclear morphology cytotoxicity imaging; hits give high values; cells fed 100 µM oleate overnight; z-score at 5 µM; 870 tested, 3% active; in the data active means z-score above about 6.3;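 further: compound exposure lasted overnight at 37 °C before fixation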
AML12 tox conf = AML12 hepatocyte cytotoxicity, confirmed; shares compounds with Lipid droplet; AML12 mouse hepatocyte viability, ATP luminescence; cells loaded with 100 µM oleic acid; cytotoxicity, % at 50 µM; 530 tested, under 10 active;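 active means cytotoxicity above 50% in each of four replicates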;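 further: compound exposure lasted overnight at 37 °C before the ATP read; 0% = DMSO-treated cells and 100% = wells with no cells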
* = called active by the depositor; ? = inconclusive; nt = no result given. An excerpt weighted towards active compounds, which were near 3.3% of everything screened.

SMILES	HGIII-sPLA2 inh	CendR NRP1 mod	Lipid droplet	Arr AP2 block	PfM18AAP inh	m5-HT2A agonist	Hep lipid conf	AML12 tox img	AML12 tox conf
Cc1c(NC(=O)[C@@H](NC(=O)c2ccc(Cl)c([N+](=O)[O-])c2)C(C)C)c(=O)n(-c2ccccc2)n1C	1	11	nt	18	nt	-5	nt	nt	nt
COCCn1cnc2c(c1=O)c1nc3ccccc3nc1n2/N=C/c1ccc(OC)c(OC)c1	-2	4	53*	6	3	5	5	0.69	nt
CS(=O)(=O)N(CC(=O)Nc1ccccc1Br)Cc1ccccc1	-3	2	56*	-9	1	0	67*	-0.76	9
Nc1ccc2nc(Cc3ccccc3)[nH]c2c1	2	-1	54*	-10	-3	-4	-11	0.2	nt
Cc1cc(/C=N/NC(=O)c2cccc([N+](=O)[O-])c2)c(C)n1-c1ccccc1	2	-4	22	-3	7	-6	nt	nt	nt
CCOC(=O)c1cc(-c2ccc(C)cc2)nc2nc(SC)[nH]c(=O)c12	7	21	104*	12	1	9	107*	-0.18	nt
O=[N+]([O-])c1cc(Cl)ccc1N1CCCC1	0	7	6	8	4	-2	nt	nt	nt
COc1cccc(-c2cn(-c3cccc(C(F)(F)F)c3)c(=S)[nH]2)c1	16	-3	59*	31	22	1	2	0.35	nt
CC1=C(C(=O)OCC2CCCO2)C(c2ccc(Cl)c(Cl)c2)NC(=O)N1 (stereo not given)	4	-2	57*	14	-2	3	35	-0.64	nt
O=C(NC1CCCCN(Cc2cccc(Cl)c2)C1=O)c1cccc2nsnc12 (stereo not given)	2	nt	nt	nt	nt	nt	nt	nt	nt
CCOc1ccc(CCNC(=O)CCS(=O)(=O)c2ccc(Br)cc2)cc1OCC	3	13	54*	-5	2	2	92*	0.049	12
CS(=O)(=O)N(Cc1ccc(Cl)cc1)c1ccc(C(=O)N/N=C/c2cc3ccccc3nc2Cl)cc1	1	-1	64*	1	-4	4	106*	-0.46	1
COc1ccc(CCNC(=O)[C@H](C)N2C(=O)N3CCc4c([nH]c5ccccc45)[C@@]3(C)C2=O)cc1OC	-16	-3	87*	2	-4	-2	102*	-1.6	20
CC(C)CCOc1ccc(C(=O)NCC(c2ccco2)N(C)C)cc1 (stereo not given)	2	0	54*	15	8	4	-3	-0.15	nt
Cc1[nH]c2ccccc2c1/C=N/Nc1nc(Nc2ccc(F)cc2)nc(N2CCOCC2)n1	-6	-12	61*	8	25	0	?	108*	nt
COc1ccc(CN2C[C@@H](CO)O[C@@H](n3cnc4c(NCc5ccc(F)cc5)ncnc43)C2)cc1	-11	0	nt	nt	nt	-2	nt	nt	nt
OCC1CCCN(C(=S)Nc2ccc(OC(F)F)cc2)C1 (stereo not given)	9	0	-8	-5	-2	-3	nt	nt	nt
CCOC(=O)CC[C@@H]1CC[C@]2(CCCN(S(=O)(=O)c3ccccc3)C2)O1	1	nt	nt	nt	nt	nt	nt	nt	nt
COc1cc(/C=N/Nc2nc3ccccc3s2)ccc1OC(=O)c1ccccc1F	6	-14	0	11	4	1	nt	nt	nt
COc1cc2c(c(OC)c1OC)C1(CCCCC1)CC2NCC=C(C)C (stereo not given)	3	nt	nt	nt	nt	nt	nt	nt	nt
C[C@@H]1/C=C/CC(=O)N2[C@H](CC(=O)N[C@@H]1c1ccccc1)C[C@@H](C)[C@H]2c1ccccc1	-38	nt	nt	nt	nt	nt	nt	nt	nt
C=CCN1C(=O)/C(=C\C=C2\N(C)c3ccccc3C2(C)C)SC1=S	2	-66	91*	46	-11	7	107*	-0.34	10
Cc1cc(=O)oc2cc(OCC(=O)NC3CCN(Cc4ccccc4)CC3)c(Cl)cc12	-2	7	63*	33	4	-7	13	-1.2	nt
COc1ccccc1N=Nc1c(C)[nH]n(-c2ccccc2)c1=O	4	6	56*	23	0	1	4	0.029	nt
CCc1cc(=O)oc2c(C)c(OC(C)C(=O)NCCCN3CCOCC3)ccc12 (stereo not given)	-1	1	-3	-3	3	7	nt	nt	nt
SMILES	HGIII-sPLA2 inh	CendR NRP1 mod	Lipid droplet	Arr AP2 block	PfM18AAP inh	m5-HT2A agonist	Hep lipid conf	AML12 tox img	AML12 tox conf
CCCCOc1ccc(NC(=O)Cn2c(=O)ccc3c(C)cc(C)nc32)cc1	7	-5	66*	24	7	-1	91*	-0.13	10
COc1ccc(/C=C(\C#N)C(=O)Nc2cccc3ncccc23)cc1OC	-1	0	-1	-11	8	5	nt	nt	nt
CCC(=O)Nc1c2c(nn1-c1ccc(C)cc1)CS(=O)(=O)C2	nt	4	57*	8	3	9	35	0.25	nt
COc1ccc(OC)c(N(CCN2C(=O)c3ccccc3C2=O)C(=O)C2CCC(=O)C2C)c1 (stereo not given)	-2	-5	nt	nt	nt	2	nt	nt	nt
COc1ccc(C2OC(=O)Cc3cc(OC)c(OC)cc32)cc1 (stereo not given)	-12	2	4	-14	-4	6	nt	nt	nt
Cc1cccc(Nc2nc(N)c([N+](=O)[O-])c(N3CCCC(C)C3)n2)c1 (stereo not given)	-15	-2	62*	8	-3	-8	91*	1.5	74*
Cc1cc(NC(=O)c2cccc3ccccc23)cc(C)c1OCC(=O)N1CCOCC1	0	2	61*	8	-3	4	88*	0.28	17
Cc1ccccc1NC(=O)CC(=O)Nc1ccccc1C	-16	5	12	-14	-9	4	nt	nt	nt
CNC(=S)N1CCc2cc(OC)c(OC)cc2C1COc1ccc(F)cc1 (stereo not given)	3	-9	24	-2	-4	-1	nt	nt	nt
CCOc1ccc(CCNC(=O)Cn2nc(C)c3c(C)n(-c4ccccc4)nc3c2=O)cc1OCC	5	6	91*	-13	-4	3	93*	-0.62	8
O=C(CN1CCN(C(=O)c2ccc(-c3nc4ccccc4s3)o2)CC1)Nc1ccccc1Cl	11	-6	nt	41	nt	6	nt	nt	nt
CCOc1ccc(C(=O)NCC(=O)NC(C)CCc2ccccc2)cc1OCC (stereo not given)	-2	14	75*	-1	5	-2	106*	1.1	16
O=S1(=O)c2ccccc2OC(COCc2ccccc2)CN1Cc1ccccc1 (stereo not given)	2	-8	nt	10	nt	-1	nt	nt	nt
COc1cc(C2N3CC4(C)CN2CC(C)(C3)C4)ccc1O (stereo not given)	4	6	92*	2	3	4	5	-1.6	nt
